The subject of one series is HeLa. Kind of series: Inhibition of cell migration in human HeLa cells assessed as reduction in wound healing at 8 uM incubated for 36 hrs by incucyte live-cell imager. It counts as functional, cell-based. In short, it runs like this: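 HeLa or A549 cells seeded in collagen-coated 96-well plates to near confluency. Monolayer scratched, then medium replaced with medium containing various inhibitor concentrations. Plates imaged every 2 h for 36 h in an Incucyte. Wound area measured with an image-analysis wound healing tool.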

Series [1] is described as follows: Permeability of compound in MDCK-MDR1 cells. It counts as ADME, cell-based, Canis lupus familiaris. The settings on record: dog. In short, it runs like this:
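Permeability and P-gp efflux measured by transit across MDCK-MDR1 cell monolayers by an outside contract laboratory.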

Series [2] deals with HEK293. As to the kind of experiment: Inhibition of wild type C-terminal halo-tagged S100A4-nanoluc-fused NMII interaction (unknown origin) expressed in HEK293 cells using nano-glo as substrate incubated for 24 hrs by Nano-bret assay. It is filed as cell-based. Particulars: Homo sapiens.
The next series is filed under the species Homo sapiens. As to the kind of experiment: Inhibition of S100A11-AN2 interaction (unknown origin) by HTRF analysis. In a few lines:
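TR-FRET peptide-displacement assays run in parallel: S100A4 with MPN (NMII-mimicking) peptide, and S100A11 with AnII-mimicking peptide, both with 1 mM calcium. Duplicate dose-response in two independent experiments; top concentration 100 μM or 48.75 μM depending on series. IC50 fitted from percentage inhibition against solvent controls.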
A general note: In TR-FRET formats the signal depends on donor and acceptor labels being close together.

Series [3] deals with HEK293. As to the kind of experiment: Inhibition of C-terminal halo-tagged S100A4 C81S mutant-nanoluc-fused NMII interaction (unknown origin) expressed in HEK293 cells using nano-glo as substrate incubated for 24 hrs by Nano-bret assay relative to control. It is filed as cell-based. Particulars: Homo sapiens, dose or concentration not given here. In a few lines: (§1)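 S100A4 wild-type or C81S construct co-expressed with NMII fusion in HEK293 cells, run in parallel. Inhibitors given at a single 30 μM for 24 h with HaloTag 618 ligand in phenol-red-free 4% serum medium. NanoGlo substrate added. Background-corrected 618/460 nm BRET ratio compared with DMSO-treated cells.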

Series [4] deals with HEK293. Kind of series: Inhibition of C-terminal halo-tagged S100A4 C81S mutant-nanoluc-fused NMII interaction (unknown origin) expressed in HEK293 cells using nano-glo as substrate incubated for 24 hrs by Nano-bret assay. It is filed as cell-based. The settings on record: Homo sapiens. In short, it runs like this: as §1
Series [5] in a line: Aqueous solubility of compound in PBS buffer at pH 7.4. It is filed as physicochemical. In short, it runs like this: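 Aqueous solubility measured in PBS pH 7.4 by an outside contract laboratory.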
Series [6] is described as follows: Inhibition of S100A4-NMII interaction (unknown origin) by HTRF analysis. More on the design: species or system Homo sapiens. In short, it runs like this: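 TR-FRET peptide-displacement assays run in parallel: S100A4 with MPN (NMII-mimicking) peptide, and S100A11 with AnII-mimicking peptide, both with 1 mM calcium. IC50 fitted from percentage inhibition against solvent controls.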

A further series has as its target Protein S100-A4 (Homo sapiens, UniProt P26447). As to the kind of experiment: Inhibition of S100A4 (unknown origin) in presence of GSH by HTRF analysis.

Activity calls are given as the source filed them. The rule behind the calls is not given here.

Sequence of Protein S100-A4 (P26447 whole entry): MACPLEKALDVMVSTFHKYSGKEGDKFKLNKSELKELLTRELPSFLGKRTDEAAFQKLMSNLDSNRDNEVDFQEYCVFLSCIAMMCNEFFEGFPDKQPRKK

As to `O=C(NC1CCCc2ccccc21)[C@H]1C[C@H](c2ccccc2)CN1C(=O)CCl` (some centres not stated), the inhibition entry with HeLa, in the series with HEK293 [2] and in the series on HEK293 [4] was “Active” in each case. Also, in series [1], the permeability result is on record as “Permeable”. For the same compound, the inhibition result in the series listed under Homo sapiens is “inactive”. For the same compound, in the series on HEK293 [3], the inhibition was less than 60%. Further, the solubility result in series [5] is recorded as “soluble”.
Regarding `O=C1Nc2ccccc2C1NC(=O)[C@H]1C[C@H](c2ccccc2)CN1C(=O)CCl` (some centres not stated), the IC50 in series [6] was less than 1000 nM. The inhibition entry in the series listed under Homo sapiens is “inactive”.
`Cc1ccc(S(=O)(=O)/C=C/C#N)cc1`: the IC50 at Protein S100-A4 was greater than 20000 nM.
For the compound `O=C(Nc1cccc(Cl)c1)[C@H]1C[C@H](c2ccccc2)CN1C(=O)CCl`, the inhibition entry in the series with HeLa, in the series with HEK293 [2] and in the series with HEK293 [4] was “Active” throughout. In addition, the IC50 in series [6] was 2900 nM; at Protein S100-A4, 4620 nM. In the series on HEK293 [3], this compound yielded an inhibition of less than 60%.
The compound `CN1CCCC(NC(=O)[C@H]2C[C@H](c3ccccc3)CN2C(=O)CCl)C1=O` (some centres not stated) yielded an IC50 in [6] of less than 1000 nM. For the same compound, the inhibition result in the series listed under Homo sapiens was “inactive”.
In the same order, the values of `N#CCc1ccc(NC(=O)[C@H]2C[C@H](c3ccccc3)CN2C(=O)CCl)cc1` are less than 1000 nM and “inactive”.
For the compound `COc1cccc(N2CC(NC(=O)[C@H]3C[C@H](c4ccccc4)CN3C(=O)CCl)CC2=O)c1` (some centres not stated), the IC50 in series [6] is less than 1000 nM. Besides, the inhibition entry in the series listed under Homo sapiens was “inactive”.

Broadly, the inhibition is the drop in the measured response relative to a control, in per cent. A word on the IC50: it is the concentration at which inhibition is half-maximal.

The record behind these values is ChEMBL document CHEMBL6078633, “Covalent Inhibitors of S100A4 Block the Formation of a Pro-Metastasis Non-Muscle Myosin 2A Complex” (J Med Chem, 2024).
